{"data": "Results gathered from unrelated publications", "target": "Hormonally up-regulated neu tumor-associated kinase (HUNK, Homo sapiens, UniProt P57058)", "Residues used in one study (P57058 1-714)": "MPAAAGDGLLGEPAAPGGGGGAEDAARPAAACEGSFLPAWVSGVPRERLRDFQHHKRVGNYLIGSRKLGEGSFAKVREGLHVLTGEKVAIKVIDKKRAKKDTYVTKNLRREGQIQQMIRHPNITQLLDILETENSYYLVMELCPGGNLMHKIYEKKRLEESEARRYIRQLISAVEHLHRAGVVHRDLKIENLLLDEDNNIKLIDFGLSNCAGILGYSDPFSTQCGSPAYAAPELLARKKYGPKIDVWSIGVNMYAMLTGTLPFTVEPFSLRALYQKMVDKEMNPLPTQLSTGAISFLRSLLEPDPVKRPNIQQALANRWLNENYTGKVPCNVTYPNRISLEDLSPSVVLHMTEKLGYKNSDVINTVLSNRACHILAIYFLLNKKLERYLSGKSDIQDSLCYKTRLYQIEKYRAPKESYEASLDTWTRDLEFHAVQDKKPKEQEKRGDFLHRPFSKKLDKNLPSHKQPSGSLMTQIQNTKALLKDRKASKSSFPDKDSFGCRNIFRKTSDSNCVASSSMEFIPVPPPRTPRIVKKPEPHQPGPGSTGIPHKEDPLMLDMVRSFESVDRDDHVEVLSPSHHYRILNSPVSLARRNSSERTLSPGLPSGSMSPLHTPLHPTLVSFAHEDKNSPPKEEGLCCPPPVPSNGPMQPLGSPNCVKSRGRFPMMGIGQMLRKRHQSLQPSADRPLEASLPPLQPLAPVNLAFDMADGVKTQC", "note": "Protocols differ between the studies behind these lines."}
{"Compound": "CNC(=O)Nc1ccc2c(c1)CC[C@@]21OC(=O)N(CC(=O)N(Cc2ccc(F)cc2)[C@@H](C)C(F)(F)F)C1=O", "test": "cell-free assay, competition with immobilised ligand", "conditions": "1 µM", "remaining binding": "100%"}
{"Compound": "C[C@H]1CCN(c2nccc(-c3cnn4ncccc34)n2)C1", "test": "binding", "conditions": "1 µM", "remaining binding": "100%"}
{"Compound": "Cc1cc(C)c(-n2ccn3nc(-c4cccnc4)cc23)cc1NC(=O)c1cc(C#N)cc(S(F)(F)(F)(F)F)c1", "test": "cell-free assay, competition with immobilised ligand", "conditions": "0.1 µM", "remaining binding": "83%"}
{"Compound": "O=C(c1ccc(Nc2ncc(Cl)c(-c3cc4ccccc4s3)n2)cc1)N1CCC(N2CCCC2)CC1", "test": "binding, competition with immobilised ligand", "conditions": "1 µM", "remaining binding": "100%"}
{"Compound": "Cc1nc(N2CC[C@@H](O)C2)ncc1-c1cc(C(F)(F)F)cc2[nH]ncc12", "test": "binding, competition with immobilised ligand", "conditions": "1 µM", "remaining binding": "100%"}
{"Compound": "COc1cnc(Nc2cccc(S(N)(=O)=O)c2)nc1N1CCN(c2ccccc2)C(=O)C1", "test": "binding, competition with immobilised ligand", "conditions": "1 µM", "remaining binding": "100%"}
{"Compound": "COc1cc(-c2cn(C3CCc4ccccc4N(CC(F)(F)F)C3=O)nn2)ccc1-n1ccc(C)n1 (stereo not shown)", "test": "cell-free assay, competition with immobilised ligand", "conditions": "1 µM", "remaining binding": "100%"}
{"Compound": "CN(C)c1nccc(-c2cnn3ncccc23)n1", "test": "binding", "conditions": "1 µM", "remaining binding": "100%"}
{"Compound": "O=C(NCCCN1CCOCC1)c1ccc(Nc2ncc(Cl)c(-c3ccc(Cl)s3)n2)cc1", "test": "binding, competition with immobilised ligand", "conditions": "1 µM", "remaining binding": "100%"}
{"Compound": "Nc1ncc2c(n1)-c1c([nH]c3ccc(C#CC4CC4)cc13)CCCC2", "test": "binding, competition with immobilised ligand", "conditions": "1 µM", "remaining binding": "97%"}
{"Compound": "O=C(NCCCN1CCOCC1)c1ccc(Nc2nccc(-c3cc4ccccc4s3)n2)cc1", "test": "binding, competition with immobilised ligand", "conditions": "1 µM", "remaining binding": "100%"}
{"Compound": "c1cnn2ncc(-c3ccnc(N4CCC45COC5)n3)c2c1", "test": "binding", "conditions": "1 µM", "remaining binding": "92%"}
{"Compound": "COc1ncc2cc3ccccc3nc2c1C#N", "test": "cell-free assay, competition with immobilised ligand", "conditions": "5 µM", "remaining binding": "100%"}
{"Compound": "CC1=C(C#N)[C@@H](c2ccc3[nH]nc(C)c3c2)C(C#N)=C(c2ccc(Cl)cc2)N1", "test": "cell-free assay, competition with immobilised ligand", "conditions": "1 µM", "remaining binding": "81.4%"}
{"Compound": "COc1ccnn2ncc(-c3ccnc(N(C)C)n3)c12", "test": "binding", "conditions": "1 µM", "remaining binding": "100%"}
{"Compound": "CNC(=O)[C@@H]1CC[C@@H](n2c(-c3ccc4cnccc4c3)nc3ccc(C(=O)NCc4cccc(C(N)=O)c4)cc32)C1", "test": "binding, competition with immobilised ligand", "conditions": "1 µM", "remaining binding": "100%"}
{"Compound": "O=C(NC[C@@H]1[C@H]2CN(C(=O)OCc3cc(C(F)(F)F)cc(C(F)(F)F)c3)C[C@@H]12)c1ccc2[nH]nnc2c1", "test": "cell-free assay, competition with immobilised ligand", "conditions": "1 µM", "remaining binding": "100%"}
{"Compound": "O=C(Nc1c[nH]nc1C(=O)NC1CCNCC1)c1cc(F)cc(F)c1", "test": "binding, competition with immobilised ligand", "conditions": "1 µM", "remaining binding": "100%"}
{"Compound": "F[C@@H]1CCN(c2nccc(-c3cnn4ncccc34)n2)C1", "test": "binding", "conditions": "1 µM", "remaining binding": "0%"}
{"Compound": "O=C(O)c1cc(-c2ccc(C3CCNCC3)cc2)c2ccc(-c3ccc(C(F)(F)F)cc3)cc2c1", "test": "cell-free assay, competition with immobilised ligand", "conditions": "1 µM", "remaining binding": "100%"}
{"Compound": "FC(F)(F)Oc1cccc(-c2cnc3ccc(-c4ccncc4)nn23)c1", "test": "cell-free assay, competition with immobilised ligand", "conditions": "5 µM", "remaining binding": "96%"}
{"Compound": "N[C@H]1CCN(c2nccc(-c3cnn4ncccc34)n2)C1", "test": "binding", "conditions": "1 µM", "remaining binding": "82%"}
